Like-named read-outs stand apart in the source and are kept apart here.
How the values were obtained:
[1] = target: T1, DmNobo (Drosophila melanogaster, UniProt Q7JYX0); assay: Crystal structures of DmNobo complexed with inhibitors; details: for # of bound molecules in the H-site: crystal structure of DmNobo complex; for Conformational change of Phe39: apo vs compound-bound; for GSH requirement for binding: crystals soaked with or without GSH; for GS-conjugation: observed in crystal structure with GSH
T1 sequence (Q7JYX0 whole entry): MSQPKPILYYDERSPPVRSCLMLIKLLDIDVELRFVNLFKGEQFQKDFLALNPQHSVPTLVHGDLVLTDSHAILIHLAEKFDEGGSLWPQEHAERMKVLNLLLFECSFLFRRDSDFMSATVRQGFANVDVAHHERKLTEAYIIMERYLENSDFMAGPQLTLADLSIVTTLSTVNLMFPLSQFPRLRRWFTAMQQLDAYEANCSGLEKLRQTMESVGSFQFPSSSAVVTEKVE
Method in brief: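 DmNobo was expressed in E. coli BL21(DE3) from a pCold III construct and purified by GSH affinity and size-exclusion chromatography. Crystals were grown over 34% (v/v) PPG400, 80 mM Bis-Tris pH 6.4. They were soaked 2 days in 42.5% PPG400, 100 mM Bis-Tris pH 6.4 with 30 mM test compound, ±10 mM GSH, then flash-frozen. Synchrotron data were phased by molecular replacement using apo DmNobo. Contacts were defined as ≤4.0 Å.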

[2] = target: T1, DmNobo; assay: GST activity inhibition assay; assay type: biochemical
Method in brief: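 Recombinant DmNobo from E. coli was used. Test compounds were serially diluted two-fold in DMSO (stock series from 2.5 mM down), then premixed with enzyme and GSH before 3,4-DNADCF was added. The final mix was 100 mM sodium phosphate pH 6.5, 25 ng·mL⁻¹ DmNobo, 1 mM GSH, 0.005% Tween 20 and 1 µM substrate. Fluorescence of the conjugate (ex 485/em 538 nm) was read every 30 s for 3 min. Relative activity was activity with/without compound; IC50 was taken from duplicate assays, with SD.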

[3] = target: T1, DmNobo; details: crystal structure PDB ID: 6KEP; cited from earlier work

| Structure (SMILES) | # of bound molecules in the H-site [1] | Conformational change of Phe39 ([1]; crystal structure) | GSH requirement for binding [1] | GS-conjugation [1] | IC50 [2] [µM] | Different conformations of the inhibitor in subunits A and B ([1]; crystal structure) | inhibitory activity against DmNobo (in words) ([2]; GSH-conjugation activity, 3,4-DNADCF) | # of bound molecules in the H-site [3] |
| --- | --- | --- | --- | --- | --- | --- | --- | --- |
| O=C1CS(=O)(=O)N(Cc2ccc(F)cc2)c2ccsc21 [TDP012, 1-(4-fluorobenzyl)-1H-thieno[3,2-c][1,2]thiazin-4(3H)-one 2,2-dioxide] | 1 | YES | GSH-dependent and YES | YES | 3.1 ± 0.77 |  |  |  |
| Nc1ccc(N2CCc3sccc3C2)nc1 [TDP015, 6-(6,7-dihydrothieno[3,2-c]pyridin-5(4H)-yl)-3-pyridinamine] | 2 | YES | GSH-dependent and YES | YES | 3.32 ± 0.81 |  |  |  |
| Cc1ccc(C(C)(C)C)cc1S(=O)(=O)Nc1ccccc1C(=O)O [TDP013, 2-(5-tert-butyl-2-methyl-benzenesulfonylamino)-benzoic acid] | 1 | YES |  |  | 8.94 ± 1.65 | YES |  |  |
| CC1(C)CC(=O)CC(=O)C1 [TDP045, 5,5-dimethyl-1,3-cyclohexanedione] | 1 |  |  | YES | > 1000 |  | did not exhibit a strong inhibitory activity |  |
| C[C@]12CC[C@@H]3c4ccc(O)cc4CC[C@H]3[C@@H]1CC[C@@H]2O [17β-Estradiol, 17β-estradiol] |  |  |  |  |  |  |  | 1 |
| COc1cccc(C2=NC(C)(C)NC(c3cc(Br)ccc3O)C2)c1 (stereo not drawn) [TDP011, 4-bromo-2-[4-(3-methoxyphenyl)-2,2-dimethyl-5,6-dihydro-1H-pyrimidin-6-yl]phenol] | 1 | YES | GSH-dependent and YES | YES | 6.72 ± 1.48 |  |  |  |
